Measured values gathered from unrelated publications.
Protocols differ between the studies behind these lines.

For `N[C@@H](Cc1ccc(N(CCCl)CCCl)cc1)C(=O)O`, the IC50 was > 50 µM (MCF-10A; cell growth or viability, CCK-8; 48 h).
With `CCCCCCc1ccc(O)cc1O` the inhibition was 57% (human PBMC; cell migration; 10 µM).
The IC50 of `O=C(O)CCCc1ccc(N(CCCl)CCCl)cc1` is reported as > 50 µM (MCF-10A; cell growth or viability, CCK-8; 48 h).
`O=C(Oc1ccc(-n2cccc2)cc1)[c-]1cccc1.[Fe+2].c1cc[cH-]c1` has an IC50 of 1.8 µM (MCF-10A; cell growth or viability, MTT; 72 h).
`CN1CCCN=C1/C=C/c1cccs1` has an inhibition of 76% (human PBMC; cell migration; 10 µM).
`O=C(c1cc(Cl)c(Cl)[nH]1)c1c(O)cccc1O` has an IC50 of 1.3 µg/mL (MDCK; cell growth or viability, MTT; 72 h).
The IC50 of `[Se]=c1n(C2CCCCC2)ccn1C1CCCCC1` is reported as 14.2 µM (HCT-15; cell growth or viability, MTT; 72 h).
`COc1cc2c3c(n(CCCNCCO)c(=O)c2cc1OC)-c1cc2c(cc1C3=O)OCO2` has a GI50 of 20 nM (HOP-62; cell growth or viability).
For `O=C(O)C(Cl)Cl`, the IC50 was > 50 µM (HCT-15; cell growth or viability, MTT; 72 h).
`O=C(Oc1ccc(Br)cc1)[c-]1cccc1.[Fe+2].c1cc[cH-]c1` has an IC50 of 353 µM (MCF-10A; cell growth or viability, MTT; 72 h).
For `O=C(O)c1cc(S(=O)(=O)NCc2ccco2)c(Cl)cc1N1CCCCC1`, the inhibition was 42% (human PBMC; cell migration; 10 µM).
`Cn1cncc1[C@@](N)(c1ccc(Cl)cc1)c1ccc2c(c1)c(-c1cccc(Cl)c1)cc(=O)n2C` gave an IC50 of 9.78 µM (CAL-27; cell growth or viability; 72 h).
For `NS(=O)(=O)c1cc(C(=O)O)c(NCc2ccco2)cc1Cl`, the IC50 was ~1 µM (human PBMC; cell migration, inhibitor).
With `CCCCCCCCCCCCCCCC[N+](C)(C)C` the IC50 was 9 µM (MDCK; cell growth or viability, MTT).
For `O=C(O)c1ccccc1NCc1ccco1`, the inhibition was 82% (human PBMC; cell migration; 10 µM).
With `Cc1cc(C)c(N2CCN(c3c(C)cc(C)cc3C)C2=[Se])c(C)c1` the IC50 was 10.2 µM (HCT-15; cell growth or viability, MTT; 72 h).
